Shown are actives, neighbours in structure and some others; about 1.5% of the full set was active somewhere.
PDI turbidity – PDI (human) enzyme inhibition; PDI insulin aggregation turbidity, A650, 90 min; 350,000 compounds, 0.052% hits; AID 588391; inhibition, % at 10 µM;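 active means mean inhibition across replicates of 30% or more, whatever share of single replicates reach that level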
SIRT5 inh – sirtuin-5 (human) deacylase inhibition | Q9NXA8 | Purified SirT5, succinyl-peptide AMC, trypsin-coupled fluorescence | inhibition, % at 15 µM | 330,000 compounds, 1.1% hits | AID 652115; in the data active means inhibition above about 15%
Target sequence (Q9NXA8 whole entry, looked up): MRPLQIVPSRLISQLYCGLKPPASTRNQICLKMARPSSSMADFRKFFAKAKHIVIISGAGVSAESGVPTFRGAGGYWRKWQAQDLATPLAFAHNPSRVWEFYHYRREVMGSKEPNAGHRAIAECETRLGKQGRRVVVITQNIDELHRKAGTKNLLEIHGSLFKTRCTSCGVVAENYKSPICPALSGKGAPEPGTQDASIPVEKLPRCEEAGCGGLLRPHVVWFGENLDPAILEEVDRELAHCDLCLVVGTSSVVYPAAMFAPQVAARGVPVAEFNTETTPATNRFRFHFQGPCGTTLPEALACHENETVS
INS-1E GSIS act – GLuc luminescence reporter in INS-1E cells, primary screen for activators of glucose-dependent secretion of insulin; INS-1E GLuc reporter insulin secretion, 2-3 h; activation, % at 16.6 µM; 370,000 compounds, 0.61% hits; AID 743287;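 active means lowest replicate activation of at least 40%, so every replicate reaches that level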;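 further: 0% = median of neutral control wells and 100% = median of IBMX positive control wells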
ERp5 block – ERp5 (human) disulfide isomerase inhibition; 350,000 compounds, 0.05% hits; ERp5 insulin aggregation, absorbance 650 nm, 90 min; AID 651711; inhibition, % at 9.99 µM; Q15084;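 active means mean replicate inhibition above about 25%, with every replicate also reaching it, limit read from the data, passing the limit was not always enough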
S100A4 MyoIIA – S100A4-myosin IIA interaction inhibition; AID 652163; 360,000 compounds, 0.14% hits; inhibition, % at 10.7 µM; P26447; S100A4/TAMRA-MyoIIA peptide fluorescence polarization;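 active means mean inhibition of at least 70% across replicates, with every replicate also reaching that level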
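incubation = readout 5 min after mixing, signal stable up to 60 min | system = S100A4 monomer protein | buffer or medium = HEPES pH 7.2 with CaCl2, KCl, NaCl, DTT, Triton | benchmarks = neutral control DMSO, positive control TFP | also added = fluorescent myosin IIA peptide, 5 nM | compound dosing = one concentration per compound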
An asterisk follows results filed as active; . = no result shown; ! = a repeat was not active.

SMILES | PDI turbidity | SIRT5 inh | INS-1E GSIS act | ERp5 block | S100A4 MyoIIA
CN1C(=O)/C(=C/c2cccn2-c2ccc3ccccc3c2)C(=O)NC1=S | -2 | . | . | . | .
CCOC(=O)C1=C(NC(=S)NC(=O)c2ccccc2)c2ccccc2CC12CCCC2 | 6 | 35* | 2 | 3 | 2
CN(C)[C@@H]1C(=O)C(C(N)=O)=C(O)[C@@]2(O)C(=O)C3=C(O)c4c(O)cccc4[C@@](C)(O)[C@H]3[C@H](O)[C@@H]12 | 2 | 41* | . | 4 | -2
COc1ccc(CCN)cc1O | -3 | -1 | 4 | 1 | 0
COCC(=O)N1[C@@H]2c3ccc(C4=CCCC4)c(=O)n3C[C@H]1[C@H](CO)[C@H]2C(=O)OC | . | -9 | 10 | -17 | 0
O=C(N/N=C/c1c(O)n(CCc2ccccc2)c(=O)[nH]c1=O)c1ccccc1O | -1 | 38* | -8 | 3 | 5
FC(F)(F)CN1C[C@@H]2C(c3ccccc3)[C@H](C1)N2CC1CC1 (some centres undefined) | . | . | 6 | . | .
CCN(CC)c1ccc(N=Cc2c(O)n(-c3ccccc3)c(=O)[nH]c2=O)cc1 | 6 | -1 | . | 1 | -4
Cc1nc2ccccc2c(=O)n1-c1ccc(Cl)c(Cl)c1 | 5 | -6 | 40* | 2 | 6
COC(=O)C[C@@H]1CC[C@H]2NC[C@@H](O)COC[C@@H]2O1 | . | . | -10 | . | .
CC[n+]1c(-c2ccccc2)c2cc(N)ccc2c2ccc(N)cc21 | 0 | -1 | -38 | 1 | 130*
COc1ccccc1N1C(=O)NC(=O)/C(=C/c2ccc([N+](=O)[O-])s2)C1=O | . | 18* | -23 | -10 | -43
